In the library only some 2.9% were active in any assay of this set; here they are far more common.
M1 ag parental – counter-screen for M1 agonists: effect in parental CHO-K1 cells; Fluo-8 calcium fluorescence; scaled to maximal ATP response, vehicle zero; activation, % at 3 µM; 0.48% of 360,000 active; in the data active = activation above about 15%;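 note: untransfected CHO-K1 host cells lacking M1 receptor as counterscreen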
M1 PAM parental – nonselective calcium activators in parental CHO-K1 cells, primary screen, counter-screen for M1 PAM project, cell-based, Fluo-8 calcium fluorescence, full deck, 1536-well. AID 602247, 2012. ATP EC20; 0% at ATP EC20, 100% at ATP max. 0.02% of 360,000 active. activation, % at 3 µM;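 active = activation above the run cutoff, the mean activation of all test compounds plus 3 SD, cut at about 40% in these data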;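 note: peak over basal fluorescence ratio in a 140 s read after ATP addition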
OX1R antag-1 – OX1R (HCRTR1) antagonists, primary screen, fluorescence, CHO/OX1R cells, Fluo-8 calcium, orexin A; Orexin/Hypocretin receptor type 1 (Homo sapiens), O43613; Fluo-8 calcium fluorescence; inhibition, % at 5 µM; 0.43% of 330,000 active;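 active = inhibition above its plate's threshold, mean inhibition of all tested compounds on the plate plus 3 SD, cut at about 37% in these data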;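 note: 0% = orexin A challenge wells and 100% = SB-334867-A antagonist wells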
Target sequence (O43613 whole entry, looked up): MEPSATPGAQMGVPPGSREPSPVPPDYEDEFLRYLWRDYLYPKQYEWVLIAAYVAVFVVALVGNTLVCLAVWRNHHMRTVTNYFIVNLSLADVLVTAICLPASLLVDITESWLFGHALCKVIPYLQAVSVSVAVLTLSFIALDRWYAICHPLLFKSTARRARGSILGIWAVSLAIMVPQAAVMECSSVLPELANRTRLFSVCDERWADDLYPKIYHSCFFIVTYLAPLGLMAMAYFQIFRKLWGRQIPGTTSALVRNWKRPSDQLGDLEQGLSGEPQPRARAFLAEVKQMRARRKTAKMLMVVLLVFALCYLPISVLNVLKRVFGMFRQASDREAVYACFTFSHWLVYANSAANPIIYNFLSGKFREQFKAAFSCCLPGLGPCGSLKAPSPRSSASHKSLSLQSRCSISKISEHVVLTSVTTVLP
CHO-K1 Ca antag – M1 antagonist counterscreen hit in parental CHO-K1 cells; ATP-induced calcium, Fluo-8 fluorescence; inhibition, % at 3 µM; 0.6% of 360,000 active; AID 602250;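 active = inhibition above a per-plate cutoff, the plate's mean sample inhibition plus 3 SD, cut at about 24% in these data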;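 note: 0% = DMSO plus EC80 ATP and 100% = DMSO alone without ATP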
OX1R antag-2 – antagonists of human orexin 1 receptor (OX1R); OX1R-expressing cells, FRET antagonist read-out; inhibition, % at 6.6 µM; 1.8% of 330,000 active; AID 485270, 2010; in the data active = inhibition mostly above about 38%, no sharp cut-off; inactive = mostly below about 40%;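 note: 0% = agonist challenge alone and 100% = reference antagonist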
CHO parental Ca – ATP-evoked calcium signal inhibitors, parental CHO, primary screen, counter-screen for OX1R antagonist project, cell-based, fluorescence, Fluo-8 calcium dye; parental CHO-K1, ATP-induced calcium, Fluo-8 fluorescence; inhibition, % at 5.6 µM; 0.63% of 330,000 active; AID 463079, 2010;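 active = inhibition above that plate's mean sample inhibition plus 3 SD, cut at about 26% in these data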;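 note: 0% = ATP-challenged DMSO wells and 100% = DMSO wells without ATP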
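test system = CHO parental line | reagent = ATP stimulus | measured by = intracellular calcium via Fluo-8 no-wash fluorescent dye | control set = ATP and no-ATP DMSO wells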
An asterisk follows results filed as active.

How did CCOC(=O)c1cnc(-n2nc(C)cc2C)nc1N1CC(C)OC(C)C1 (stereo unspecified) do in these assays?
M1 ag parental: -0.3; M1 PAM parental: -6.3; OX1R antag-1: -31.4; CHO-K1 Ca antag: 24.1*; OX1R antag-2: 2.1; CHO parental Ca: -7.8

Results for N#CCc1c(C#N)c(N)nc(N2CCN(C=O)CC2)c1C#N ?
M1 ag parental: -0.2; M1 PAM parental: -8.0; OX1R antag-1: -7.6; CHO-K1 Ca antag: 24.5*; OX1R antag-2: 8.7; CHO parental Ca: -0.9

What do the screens show for `O=C(N/N=C\c1c(O)ccc2ccccc12)c1ccc(O)cc1`?
M1 ag parental: 1.8; M1 PAM parental: 14.9; OX1R antag-1: -21.6; CHO-K1 Ca antag: -7.9; OX1R antag-2: 9.3; CHO parental Ca: -16.9

What do the screens show for `N/C(=N\OC(=O)c1ccc2c(c1)OCO2)c1ccncc1`?
M1 ag parental: 0.9; M1 PAM parental: 12.1; OX1R antag-1: -3.7; CHO-K1 Ca antag: -12.2; OX1R antag-2: 4.4; CHO parental Ca: 3.0

What do the screens show for `CCN(C(=O)COC(=O)CNS(=O)(=O)c1ccc(SC)c([N+](=O)[O-])c1)C1CCCCC1`?
M1 ag parental: 3.7; M1 PAM parental: 3.0; OX1R antag-1: -15.3; CHO-K1 Ca antag: -9.5; OX1R antag-2: 52.5*; CHO parental Ca: -18.2

Results for CCOC(=O)C1CCN(C(=O)c2ccc(OCC(=O)Nc3cccc(C(F)(F)F)c3)c(OC)c2)CC1 ?
M1 ag parental: 12.7; M1 PAM parental: -14.5; OX1R antag-1: 44.6*; CHO-K1 Ca antag: 16.8; OX1R antag-2: 14.5; CHO parental Ca: 44.6*

What do the screens show for `Cc1nnc(-c2ccccc2)c[n+]1[O-]`?
M1 ag parental: 0.1; M1 PAM parental: 14.9; OX1R antag-1: -2.4; CHO-K1 Ca antag: -4.8; OX1R antag-2: 56.2*; CHO parental Ca: 3.0

How did CCOC(=O)c1oc2cccc(OC(C)=O)c2c1C do in these assays?
M1 ag parental: 0.8; M1 PAM parental: 16.4; OX1R antag-1: 2.3; CHO-K1 Ca antag: -4.6; OX1R antag-2: 46.6; CHO parental Ca: 1.4

What do the screens show for `COc1ccc(NC(=O)C2Cc3c(-c4cccc(C(N)=O)c4)ccnc3O2)cc1OC` (stereo unspecified)?
M1 ag parental: -0.2; M1 PAM parental: -2.8; CHO-K1 Ca antag: -7.5

How did O=C1CC(NC2CCN(C(=O)c3cccc(F)c3)CC2)C(=O)N1 (stereo unspecified) do in these assays?
M1 ag parental: 0.8; M1 PAM parental: -11.2; OX1R antag-1: 2.0; CHO-K1 Ca antag: -12.1; OX1R antag-2: 10.2; CHO parental Ca: 13.1

Results for N#C/C(=C/c1ccc(O)cc1)C(=O)NCc1ccc(Cl)cc1 ?
M1 ag parental: 1.7; M1 PAM parental: -15.2; OX1R antag-1: -8.3; CHO-K1 Ca antag: 5.0; OX1R antag-2: 5.6; CHO parental Ca: -7.0

What do the screens show for `CN(N)c1nc(C(F)(F)F)nc2ccccc12`?
M1 ag parental: -0.2; M1 PAM parental: -14.0; OX1R antag-1: -42.3; CHO-K1 Ca antag: 20.1; OX1R antag-2: 16.4; CHO parental Ca: -15.5

How did CCOc1ccc(S(=O)(=O)N2CCCC2)cc1 do in these assays?
M1 ag parental: 1.0; M1 PAM parental: 24.4; OX1R antag-1: -11.4; CHO-K1 Ca antag: -14.4; OX1R antag-2: 2.9; CHO parental Ca: -6.0

What do the screens show for `N#CCc1c(C#N)c(N)nc(N2CCOCC2)c1C#N`?
M1 ag parental: 0.9; M1 PAM parental: 13.2; OX1R antag-1: 6.0; CHO-K1 Ca antag: -15.7; OX1R antag-2: 8.2; CHO parental Ca: -2.9

Results for Cc1cccc(N2CCN(S(=O)(=O)c3ccc4c(c3)C(C)(C)C(=O)N4C)CC2C)c1 (stereo unspecified) ?
M1 ag parental: 3.6; M1 PAM parental: -1.3; OX1R antag-1: -12.7; CHO-K1 Ca antag: -13.1; OX1R antag-2: 6.0; CHO parental Ca: -7.8

What do the screens show for `CCN(CC)c1ccc(NC(=O)/C=C\c2ccccc2Cl)cc1`?
M1 ag parental: 0.1; M1 PAM parental: -7.0; OX1R antag-1: 12.0; CHO-K1 Ca antag: 5.8; OX1R antag-2: 40.1*; CHO parental Ca: -17.9

What do the screens show for `CCOC(=O)C1CCCN(Cc2cn[nH]c2-c2ccc(F)cc2F)C1` (stereo unspecified)?
M1 ag parental: 18.1*; M1 PAM parental: 7.8; OX1R antag-1: -14.9; CHO-K1 Ca antag: 3.7; OX1R antag-2: 20.0; CHO parental Ca: -8.3

What do the screens show for `CC(C)(C)c1ccc(OCC(=O)Nc2ccncc2)c(Br)c1`?
M1 ag parental: 10.9; M1 PAM parental: -6.8; OX1R antag-1: -19.4; CHO-K1 Ca antag: 20.4; OX1R antag-2: 35.3; CHO parental Ca: 46.6*

What do the screens show for `O=C(NCC1OCCCN1S(=O)(=O)c1cc(F)ccc1F)C(=O)NC1CCCCCC1` (stereo unspecified)?
M1 ag parental: 2.1; M1 PAM parental: 2.3; OX1R antag-1: -14.0; CHO-K1 Ca antag: 32.4*; OX1R antag-2: 51.0; CHO parental Ca: -15.1

Results for CC(=O)Nc1ccc(NC(=O)C(C)Sc2nnc(C3CC3)n2-c2ccccc2)cc1 (stereo unspecified) ?
M1 ag parental: -0.2; M1 PAM parental: 0.8; OX1R antag-1: -15.2; CHO-K1 Ca antag: -6.2; OX1R antag-2: -2.1; CHO parental Ca: -8.0

What do the screens show for `Cc1ccc(-c2cc3c(nn2)-c2ccccc2C3=O)cc1`?
M1 ag parental: 1.2; M1 PAM parental: 12.0; OX1R antag-1: -31.5; CHO-K1 Ca antag: -8.7; OX1R antag-2: 43.7*; CHO parental Ca: -17.5

Results for S=C(NCCNC(=S)Nc1ccccc1Cl)Nc1ccccc1Cl ?
M1 ag parental: 15.9*; M1 PAM parental: -3.8; OX1R antag-1: 2.9; CHO-K1 Ca antag: -9.5; OX1R antag-2: 3.4; CHO parental Ca: 8.5

Results for CCCc1cc(NCc2ccccn2)n2c(nc3ccccc32)c1C#N ?
M1 ag parental: 15.1*; M1 PAM parental: 12.9; OX1R antag-1: -24.4; CHO-K1 Ca antag: -4.4; OX1R antag-2: 16.9; CHO parental Ca: -23.8

What do the screens show for `CN(CC(=O)Nc1cccc(F)c1)C(=O)CSc1nc2ccccc2s1`?
M1 ag parental: 1.9; M1 PAM parental: 11.6; OX1R antag-1: -26.4; CHO-K1 Ca antag: -2.5; OX1R antag-2: 24.1; CHO parental Ca: -14.9

What do the screens show for `Cc1cc(NCc2ccccn2)n2c(nc3ccccc32)c1C#N`?
M1 ag parental: 0.5; M1 PAM parental: 18.7; CHO-K1 Ca antag: -14.2

How did Brc1ccccc1OCCCCn1cnc2ccccc21 do in these assays?
M1 ag parental: 12.4; M1 PAM parental: -6.0; OX1R antag-1: 19.2; CHO-K1 Ca antag: 15.0; OX1R antag-2: 34.6*; CHO parental Ca: 65.6*

What do the screens show for `COc1ccc(-c2cc(N3C(=O)Nc4ccccc4N3O)n[nH]2)c(OC)c1`?
M1 ag parental: 0.6; M1 PAM parental: 7.9; OX1R antag-1: -15.3; CHO-K1 Ca antag: 6.8; OX1R antag-2: 21.9; CHO parental Ca: -3.2
